Experimental data published in ChEMBL document CHEMBL1156534, “Hemopressin is an inverse agonist of CB1 cannabinoid receptors” (Proc Natl Acad Sci U S A, 2007).
The source made the active and inactive calls. The calls are words filed in the database; no cut-off is given here.

Tests used:
[1] = target: T1, Alpha-2A adrenergic receptor (Homo sapiens) (UniProt P08913); assay: Antagonist activity at alpha2A adrenergic receptor expressed in HEK293 cells assessed as blockade of secreted alkaline phosphatase activity at 1 uM after 6 hrs relative to control; assay type: functional, cell-based
T1 sequence (whole entry): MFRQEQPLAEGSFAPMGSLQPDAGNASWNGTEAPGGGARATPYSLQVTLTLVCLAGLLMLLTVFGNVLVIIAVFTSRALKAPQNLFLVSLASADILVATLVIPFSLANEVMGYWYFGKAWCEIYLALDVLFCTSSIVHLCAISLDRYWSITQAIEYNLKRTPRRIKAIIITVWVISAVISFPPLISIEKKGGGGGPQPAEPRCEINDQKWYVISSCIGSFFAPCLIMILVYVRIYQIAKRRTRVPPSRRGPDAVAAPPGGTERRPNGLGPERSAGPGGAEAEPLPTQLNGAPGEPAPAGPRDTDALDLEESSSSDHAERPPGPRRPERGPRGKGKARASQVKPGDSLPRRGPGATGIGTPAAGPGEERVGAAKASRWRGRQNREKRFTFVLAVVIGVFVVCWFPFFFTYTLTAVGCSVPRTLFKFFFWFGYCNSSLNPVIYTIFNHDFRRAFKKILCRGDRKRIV
Method in brief: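 HEK-293 cells transiently co-transfected with pCRE-SeAP and a Flag-tagged receptor, 30,000 cells/well on poly-L-lysine. They were serum-starved 16–18 h, then exposed 6 h in serum-free medium to 10 μM forskolin (omitted for β2) plus the receptor agonist (100 nM), with or without peptide (1 μM). Heat-treated supernatant SeAP was read by CSPD chemiluminescence. Mean ± SEM, n = 6.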

[2] = target: Cannabinoid receptor 1 (Rattus norvegicus) (UniProt P20272); assay: Antagonist activity at Long-Evans rat striatal membrane CB1 receptor assessed as blockade of Hu210-induced increase in GTPgammaS binding; assay type: functional
Method in brief: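 Membranes (10 μg) came from striatum (CB1) or spleen (CB2). They were tested in GTPγS-binding or adenylyl cyclase assays with Hu-210 and test ligand (0–1 μM), or with Hu-210 curves with or without 10 μM peptide; a 1 μM single-point combination was also used. Mean ± SE of triplicates.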

[3] = target: Cannabinoid receptor 2 (Homo sapiens) (UniProt P34972); assay: Antagonist activity at CB2 receptor expressed in Neuro 2A cells assessed as blockade of Hu210-mediated increase in number of neurite outgrowth at 10 uM after 16 hrs; assay type: functional, cell-based
Method in brief: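 Neuro 2A cells transfected with Flag-tagged CB1 or CB2 were exposed 16 h in 0.1% FBS medium to 100 nM Hu-210 with or without 10 μM peptide. The percentage of cells extending neurites was scored and normalized to untreated cells (100%). Mean ± SE of triplicate experiments.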

[4] = target: Mu-type opioid receptor (Homo sapiens) (UniProt P35372); assay: Antagonist activity at mu opioid receptor expressed in SKNSH cells at 100 nM by ELISA relative to control; assay type: functional, cell-based; set-up: scale not given: the % may be the effect or the level left
[5] = target: Delta-type opioid receptor (Homo sapiens) (UniProt P41143); assay: Antagonist activity at delta opioid receptor expressed in SKNSH cells assessed as blockade of deltorphin 2-induced increase in antibody recognition at 100 nM by ELISA relative to control; assay type: functional, cell-based; set-up: scale not given: the % may be the effect or the level left
Sequence of Delta-type opioid receptor (Homo sapiens) (P41143 whole entry): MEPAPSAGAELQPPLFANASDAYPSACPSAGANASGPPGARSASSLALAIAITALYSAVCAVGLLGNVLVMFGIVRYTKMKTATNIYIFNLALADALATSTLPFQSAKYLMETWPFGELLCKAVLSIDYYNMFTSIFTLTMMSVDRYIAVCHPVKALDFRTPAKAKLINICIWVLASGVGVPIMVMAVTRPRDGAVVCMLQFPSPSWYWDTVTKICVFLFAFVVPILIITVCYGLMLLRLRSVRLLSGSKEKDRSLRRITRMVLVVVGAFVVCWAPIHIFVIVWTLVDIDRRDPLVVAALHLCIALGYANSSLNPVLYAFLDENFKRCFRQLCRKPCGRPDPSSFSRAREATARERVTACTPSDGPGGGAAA

Sequence of Cannabinoid receptor 2 (Homo sapiens) (P34972 whole entry): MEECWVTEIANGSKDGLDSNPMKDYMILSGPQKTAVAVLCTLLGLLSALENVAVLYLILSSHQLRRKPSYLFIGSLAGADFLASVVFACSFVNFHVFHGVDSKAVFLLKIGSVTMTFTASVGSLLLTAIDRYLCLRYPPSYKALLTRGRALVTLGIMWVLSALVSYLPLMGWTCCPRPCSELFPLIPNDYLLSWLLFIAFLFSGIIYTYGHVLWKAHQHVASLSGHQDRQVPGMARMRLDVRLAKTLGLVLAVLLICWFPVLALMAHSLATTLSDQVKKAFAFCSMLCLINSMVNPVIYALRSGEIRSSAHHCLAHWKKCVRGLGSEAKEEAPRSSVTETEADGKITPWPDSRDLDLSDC
Sequence of Mu-type opioid receptor (Homo sapiens) (P35372 whole entry): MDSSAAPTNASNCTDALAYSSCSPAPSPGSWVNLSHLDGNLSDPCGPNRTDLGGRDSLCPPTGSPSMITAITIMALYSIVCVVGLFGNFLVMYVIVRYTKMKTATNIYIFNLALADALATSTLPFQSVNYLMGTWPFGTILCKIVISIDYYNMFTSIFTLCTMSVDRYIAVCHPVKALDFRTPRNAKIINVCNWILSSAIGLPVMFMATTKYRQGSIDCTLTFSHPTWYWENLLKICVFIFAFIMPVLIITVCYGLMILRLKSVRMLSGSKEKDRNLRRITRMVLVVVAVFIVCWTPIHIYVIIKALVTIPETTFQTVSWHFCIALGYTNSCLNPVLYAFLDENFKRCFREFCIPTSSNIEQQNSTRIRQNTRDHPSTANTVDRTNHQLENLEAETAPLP
Sequence of Cannabinoid receptor 1 (Rattus norvegicus) (P20272 whole entry): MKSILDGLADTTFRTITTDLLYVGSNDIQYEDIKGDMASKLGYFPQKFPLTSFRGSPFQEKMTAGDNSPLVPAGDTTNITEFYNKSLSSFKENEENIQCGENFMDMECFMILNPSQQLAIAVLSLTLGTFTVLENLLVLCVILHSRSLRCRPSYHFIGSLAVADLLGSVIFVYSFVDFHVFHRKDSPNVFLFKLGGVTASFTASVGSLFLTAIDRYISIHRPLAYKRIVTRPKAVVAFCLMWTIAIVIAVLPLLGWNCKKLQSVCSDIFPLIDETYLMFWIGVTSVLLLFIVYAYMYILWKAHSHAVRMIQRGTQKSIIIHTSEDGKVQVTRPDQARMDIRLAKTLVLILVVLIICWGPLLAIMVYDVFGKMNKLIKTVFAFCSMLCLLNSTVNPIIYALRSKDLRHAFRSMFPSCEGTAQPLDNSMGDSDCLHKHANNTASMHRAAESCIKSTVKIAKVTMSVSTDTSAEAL

CC(C)C[C@H](NC(=O)[C@H](Cc1ccccc1)NC(=O)[C@H](CCCCN)NC(=O)[C@H](Cc1ccccc1)NC(=O)[C@H](CC(N)=O)NC(=O)[C@@H](NC(=O)[C@@H]1CCCN1)C(C)C)C(=O)N[C@@H](CO)C(=O)N[C@@H](Cc1cnc[nH]1)C(=O)O [HEMOPRESSIN]
Activity [1]: 0.92 | Activity [2]: Active | Activity [3]: inactive | Activity [4]: 106% | Activity [5]: 131%
